# Lmaj promast: Leishmania major promastigote growth inhibition; Leishmania major promastigotes, resazurin fluorescence viability; 200,000 compounds, 9% hits; inhibition, % at 10 µM; in the data active = inhibition above about 50%;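 also: promastigotes grown with compound for 44 hours at 28 °C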
# ABCG2 block: inhibitors of human ABCG2 transporter, ABCB1 counter-screen | 190,000 compounds, 0.1% hits | Q9UNQ0 | AID 1325 | IgMXP3 cells, JC-1 efflux, flow cytometry | inhibition, % at 6.6 µM;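 active = inhibition above 80%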;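 also: 0% = DMSO and 100% = nicardipine control wells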
#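 Incubation: cells with compound and JC-1, 10 min at 25 °C, rotating, no wash / Test system: IgMXP3 (ABCG2) plus far-red-tagged CCRF-Adr (ABCB1) cells / Compound dosing: one concentration, 6.6 µM final / Also added: JC-1 fluorescent substrate / Evaluation: efflux inhibition in percent versus controls / Detection: flow cytometry, 530 nm JC-1 signal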
# ABCB1 inh: blocks JC-1 efflux by human ABCB1 transporter; CCRF-Adr cells, flow cytometry; inhibition, % at 6.6 µM; 190,000 compounds, 0.067% hits; AID 1326; in the data active = inhibition above about 40%;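 also: 0% = vehicle and 100% = reference inhibitor; higher value means more JC-1 retained so stronger ABCB1 efflux block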
# RAM network inh: yeast RAM network inhibition. S. cerevisiae dse1pr::URA3 reporter, 5-FOA growth OD615, 2 d; analog-sensitive cbk1-as2 kinase mutant strain. inhibition, % at 50 µM. 190,000 compounds, 1.8% hits. AID 868;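 active = inhibition above a set limit, 3 SD over mean compound inhibition, cut at about 8.4% in these data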;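 also: 0% = DMSO-only wells with no growth and 100% = 10 µM 1-NA-PP1 full growth; inhibition rescues growth on 5-FOA so higher OD means more RAM inhibition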
# WT yeast gro inh: growth inhibition of WT yeast, mitochondrial fusion screen; mitochondrial fusion phenotypic screen, WT strain; inhibition, % at 10 µM; 190,000 compounds, 2.1% hits; AID 1362; in the data active = inhibition above about 58%; tested in S. cerevisiae
# * marks the source's active call; other numbers are inactive results; nt = no result shown. The list is not random: actives were taken first. Their share in the collection is about 12%.
SMILES,Lmaj promast,ABCG2 block,ABCB1 inh,RAM network inh,WT yeast gro inh
O=C(CNC(=O)c1ccco1)OCC(=O)c1ccccc1Cl,-4,0,0,0,-6
COc1cc(C(=O)OCC(=O)c2cc(C)n(C)c2C)cc(OC)c1OC,19,-1,0,0,5
COc1cc(-c2[nH]ncc2CN2CCN(Cc3cccs3)CC2)cc(OC)c1OC,-2,1,1,0,2
O=C(CSc1nnc2ccccn12)N1CCc2ccccc2C1,-7,2,0,0,2
Cc1ccccc1OCCCCc1c(C)n[nH]c1C,14,6,0,-1,76*
CC(=O)c1sc(N/N=C2\CC3CC2C(C)C3(C)C)nc1C (stereo not drawn),91*,23,2,3,29
CC(=O)c1nc(N2C(=O)CC(Cc3cccc(C)c3)C2=O)sc1C (stereo not drawn),-2,1,0,-1,-8
CCOC(=O)C1(Cc2ccccc2)CCN(Cc2cccn2-c2cccnc2)CC1,18,1,2,1,3
CC1(C)Cc2c(sc3c2c(=N)n(Cc2ccco2)c(=O)n3Cc2ccccc2)CO1,82*,-1,1,0,3
CCOC(=O)N1CCN(C(=S)Nc2ccc3nc(N4CCN(CC)CC4)cc(C)c3c2)CC1,72*,4,1,0,1
COc1ccc(/C=C/C(=O)c2ccccc2)cc1Cn1nnc2ccccc21,100*,0,0,4,24
COc1ccc(NS(=O)(=O)c2ccc(N3CCCC3)c(NC(=S)Nc3ccc(SC(F)F)cc3)c2)cc1,87*,-8,-1,5,-17
OCC1(Cc2ccc(Cl)cc2)CCN(Cc2ccc(Oc3ncccn3)cc2)CC1,42,0,0,1,-7
CC(=O)N/C(=C\c1cccc([N+](=O)[O-])c1)C(=O)NC1CCCCC1,51*,36,1,1,-20
O=C(C1CCCCN1S(=O)(=O)c1ccccc1[N+](=O)[O-])N1CCCCC1 (stereo not drawn),-2,10,2,2,-12
CC(=O)Nc1ccc(NC2=C(Cl)C(=O)c3ccccc3C2=O)cc1,4,-1,0,4,17
CSc1ncccc1C(=O)Nc1ccc(F)c(F)c1F,-5,0,0,2,-19
CC(=O)Nc1ccc(N=Cc2c(O)c(C(=O)Nc3ccccc3)cc3ccccc23)cc1,-11,103*,70*,2,26
Cc1cc(C)c(S(=O)(=O)c2cccc(Cl)c2)c(Cl)n1,4,3,0,1,-5
COc1ccc(CN(Cc2cccnc2)C(=S)NCCc2ccccc2)cc1OC,100*,2,2,2,1
Nc1nc(SCC(=O)Nc2ccccc2)nc2nc3c(cc12)CCCC3,66*,-5,-1,2,-4
N#CC1=C2SCC(O)(c3ccccc3)N2C(=O)CC1c1ccccc1 (stereo not drawn),92*,3,0,-1,22
O=C(c1nc2ncccn2n1)N1CCc2ccccc2C1,91*,1,0,4,-3
Cc1cccn2cc(COc3cccc([N+](=O)[O-])c3)nc12,15,12,1,1,-6
CN(C)C(=O)/C(C#N)=C\c1cc(Br)c(Sc2ccc(Cl)cc2)o1,19,-3,0,7,88*
SMILES,Lmaj promast,ABCG2 block,ABCB1 inh,RAM network inh,WT yeast gro inh
COCCOC(=O)C1=C(N)OC2=C(C(=O)CC(C)(C)C2)C1c1cccnc1 (stereo not drawn),82*,0,0,0,3
Cc1csc(NC(=O)Cn2nc(C)c([N+](=O)[O-])c2C)n1,-3,0,0,0,-7
CCCCCc1ccc(S(=O)(=O)NCCc2ccncc2)cc1,78*,1,0,0,28
Cc1ccc(C2C3=C(CC(C)(C)CC3=O)OC3=C2C(=O)CC(C)(C)C3)cc1,7,1,1,3,0
CCCN1C(=O)/C(=C/c2ccc(C)o2)SC1=Nc1ccc(OC)cc1,4,1,0,5,-17
CC1CCN(S(=O)(=O)c2ccc(C(=O)Nc3ccccc3-c3nc4ccccc4[nH]3)cc2)CC1,1,-2,0,3,1
COc1ccc(C(=O)N2CCN(Cc3nc(CC4CC4)no3)CC2)cc1,-4,4,1,0,5
